Assay results: ChEMBL document CHEMBL1944548, “Discovery of kinase spectrum selective macrocycle (16E)-14-methyl-20-oxa-5,7,14,26-tetraazatetracyclo[19.3.1.1(2,6).1(8,12)]heptacosa-1(25),2(26),3,5,8(27),9,11,16,21,23-decaene (SB1317/TG02), a potent inhibitor of cyclin dependent kinases (CDKs), Janus kinase 2 (JAK2), and fms-like tyrosine …” (J Med Chem, 2012)
Converted amounts (≈) assume the structure as drawn.

How the values were obtained:
[1] = Half life in human liver microsomes at 5 uM by LC-MS/MS analysis; assay type: ADME, Microsome
In short: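 5 μM with mouse, rat, dog or human liver microsomes (~0.87 mg/mL), 50 mM potassium phosphate pH 7.4, NADPH regeneration system, 37 °C.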

HCT-116 = assay: Antiproliferative activity against human HCT116 cells after 48 hrs; assay type: functional, cell-based; settings: HCT-116, 48 h
[2] = target: Tyrosine-protein kinase JAK2 (Homo sapiens, UniProt O60674); assay: Inhibition of recombinant JAK2 using poly(Glu,Ala,Tyr) as substrate after 2 hrs by luminescence assay
[3] = Solubility of the compound in PBS buffer at 250 uM at pH 7 by UV spectrophotometry; assay type: physicochemical
HL-60 = assay: Antiproliferative activity against human HL60 cells after 48 hrs; assay type: functional, cell-based; settings: HL-60, 48 h
[4] = target: T1, Receptor-type tyrosine-protein kinase FLT3 (Homo sapiens, UniProt P36888); assay: Inhibition of recombinant Flt3 using poly(Glu,Tyr) as substrate after 2 hrs by luminescence assay
T1 sequence (P36888 whole entry): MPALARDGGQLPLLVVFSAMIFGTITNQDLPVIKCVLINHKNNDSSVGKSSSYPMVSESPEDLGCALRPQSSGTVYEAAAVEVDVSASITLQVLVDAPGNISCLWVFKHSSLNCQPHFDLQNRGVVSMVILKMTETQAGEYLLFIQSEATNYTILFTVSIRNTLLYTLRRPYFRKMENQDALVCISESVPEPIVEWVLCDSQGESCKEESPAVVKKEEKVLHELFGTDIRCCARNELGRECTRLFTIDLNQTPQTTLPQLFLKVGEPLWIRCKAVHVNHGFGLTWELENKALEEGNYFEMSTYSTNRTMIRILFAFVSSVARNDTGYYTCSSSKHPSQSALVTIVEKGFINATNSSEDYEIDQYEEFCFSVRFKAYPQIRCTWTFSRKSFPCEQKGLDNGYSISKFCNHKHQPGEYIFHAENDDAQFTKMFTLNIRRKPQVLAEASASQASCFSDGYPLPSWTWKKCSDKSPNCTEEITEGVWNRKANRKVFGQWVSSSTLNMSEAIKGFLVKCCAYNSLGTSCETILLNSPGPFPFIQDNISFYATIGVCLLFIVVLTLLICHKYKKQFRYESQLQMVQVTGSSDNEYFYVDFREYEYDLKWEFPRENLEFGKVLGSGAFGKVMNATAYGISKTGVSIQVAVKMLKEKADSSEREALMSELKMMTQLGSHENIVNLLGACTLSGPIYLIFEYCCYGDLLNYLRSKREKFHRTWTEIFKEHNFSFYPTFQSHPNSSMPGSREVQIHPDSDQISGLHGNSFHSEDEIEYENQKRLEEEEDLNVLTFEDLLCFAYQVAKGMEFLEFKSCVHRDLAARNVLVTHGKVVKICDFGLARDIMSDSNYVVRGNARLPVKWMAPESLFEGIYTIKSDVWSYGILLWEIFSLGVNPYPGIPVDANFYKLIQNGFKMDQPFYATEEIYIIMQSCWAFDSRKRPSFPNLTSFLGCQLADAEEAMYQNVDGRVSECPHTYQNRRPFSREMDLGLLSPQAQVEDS

[5] = target: Cyclin-dependent kinase 2/cyclin A (Homo sapiens, UniProt P24941); assay: Inhibition of recombinant Cdk2/cyclin A using RbING as substrate after 2 hrs by luminescence assay; assay type: protein-complex assay
[6] = Oral bioavailability in nude mouse at 50 mg/kg; assay type: ADME, organism-based; settings: in vivo

Tyrosine-protein kinase JAK2, sequence (O60674 whole entry): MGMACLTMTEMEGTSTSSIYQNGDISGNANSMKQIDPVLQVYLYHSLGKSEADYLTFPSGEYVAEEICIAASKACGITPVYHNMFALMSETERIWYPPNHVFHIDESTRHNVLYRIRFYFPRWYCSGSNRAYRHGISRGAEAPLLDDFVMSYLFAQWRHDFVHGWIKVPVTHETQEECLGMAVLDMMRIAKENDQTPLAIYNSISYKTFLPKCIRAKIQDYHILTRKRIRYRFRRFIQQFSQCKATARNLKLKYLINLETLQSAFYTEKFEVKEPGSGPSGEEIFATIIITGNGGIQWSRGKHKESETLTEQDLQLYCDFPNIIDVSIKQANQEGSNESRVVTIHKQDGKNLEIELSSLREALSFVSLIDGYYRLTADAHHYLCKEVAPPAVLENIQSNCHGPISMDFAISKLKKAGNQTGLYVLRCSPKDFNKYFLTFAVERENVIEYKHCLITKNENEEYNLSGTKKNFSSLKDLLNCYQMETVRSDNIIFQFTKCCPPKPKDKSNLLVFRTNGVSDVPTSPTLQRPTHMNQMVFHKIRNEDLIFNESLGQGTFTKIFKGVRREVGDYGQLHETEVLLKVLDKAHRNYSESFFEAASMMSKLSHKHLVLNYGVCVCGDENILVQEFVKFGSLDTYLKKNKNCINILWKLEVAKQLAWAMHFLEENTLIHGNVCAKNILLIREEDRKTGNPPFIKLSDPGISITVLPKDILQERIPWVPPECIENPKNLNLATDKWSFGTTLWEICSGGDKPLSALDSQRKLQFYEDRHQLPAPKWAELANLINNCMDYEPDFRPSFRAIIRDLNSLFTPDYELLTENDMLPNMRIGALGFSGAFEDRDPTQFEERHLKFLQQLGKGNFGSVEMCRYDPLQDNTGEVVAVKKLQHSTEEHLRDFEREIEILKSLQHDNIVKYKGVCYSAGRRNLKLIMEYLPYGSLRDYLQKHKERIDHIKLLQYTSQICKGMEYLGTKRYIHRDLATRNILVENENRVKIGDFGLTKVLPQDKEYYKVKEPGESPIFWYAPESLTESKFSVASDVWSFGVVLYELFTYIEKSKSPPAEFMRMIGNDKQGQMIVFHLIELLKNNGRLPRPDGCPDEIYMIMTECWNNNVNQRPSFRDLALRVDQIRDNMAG

Structure (SMILES)	half-life at 5 µM [1]	IC50 (HCT-116)	IC50 [2]	solubility at 250 µM [3]	IC50 (HL-60)	IC50 [4]	IC50 [5]	bioavailability [6]
CN1C/C=C/CCOc2cccc(c2)-c2ccnc(n2)Nc2ccc(N3CCOCC3)c(c2)C1	21 min	410 nM	49 nM	147 µg/mL (≈ 321 µM)	76 nM	71 nM	74 nM	–
CC(C)CN1C/C=C/CCOc2cccc(c2)-c2ccnc(n2)Nc2cccc(c2)C1	–	–	1500 nM	–	–	190 nM	200 nM	–
CN1C/C=C/CCOc2cccc(c2)-c2ccnc(n2)Nc2cc(N)cc(c2)C1	–	–	50 nM	–	–	19 nM	7 nM	–
CN1C/C=C/CCOc2cccc(c2)-c2ccnc(n2)Nc2ccc(OCCN3CCOCC3)c(c2)C1	–	–	120 nM	154 µg/mL (≈ 307 µM)	–	40 nM	300 nM	–
CC(C)NCC(=O)N1C/C=C/CCOc2cccc(c2)-c2ccnc(n2)Nc2cccc(c2)C1	–	–	–	105 µg/mL (≈ 230 µM)	–	140 nM	530 nM	–
C1=C/CN(CC2CC2)Cc2cccc(c2)Nc2nccc(n2)-c2cccc(c2)OCC/1	–	–	1500 nM	–	–	270 nM	94 nM	–
N#CCN1C/C=C/CCOc2cccc(c2)-c2ccnc(n2)Nc2ccc(OCCN3CCCC3)c(c2)C1	–	–	150 nM	–	–	29 nM	310 nM	–
CN1C/C=C/CCOc2cccc(c2)-c2cc(N3CCCC3)nc(n2)Nc2cccc(c2)C1	–	–	> 10000 nM	–	–	> 10000 nM	> 10000 nM	–
CN1C/C=C/CCOc2cccc(c2)-c2ccnc(n2)Nc2ccc(OC(F)(F)F)c(c2)C1	–	–	150 nM	–	–	160 nM	57 nM	–
CN1CCN(CCOc2ccc3cc2CN(C)C/C=C/CCOc2cccc(c2)-c2ccnc(n2)N3)CC1	–	–	220 nM	–	–	250 nM	900 nM	–
COc1cc2cc(c1OCCN1CCCC1)CN(C)C/C=C/CCOc1cccc(c1)-c1ccnc(n1)N2	–	–	210 nM	–	–	98 nM	6700 nM	–
COCCOc1ccc2cc1CN(C)C/C=C/CCOc1cccc(c1)-c1ccnc(n1)N2	–	–	62 nM	–	–	25 nM	110 nM	–
CN1C/C=C/CCOc2cccc(c2)-c2ccnc(n2)Nc2ccc(OCCN3CCCC3)c(c2)C1	–	–	56 nM	150 µg/mL (≈ 309 µM)	–	35 nM	250 nM	–
C1=C/CNCc2cccc(c2)Nc2nccc(n2)-c2cccc(c2)OCC/1	–	–	–	–	–	110 nM	21 nM	–
COc1ccc2cc1OCC/C=C/CN(C)Cc1cccc(c1)Nc1nccc-2n1	–	–	510 nM	–	–	310 nM	2300 nM	–
CN1C/C=C/CNC(=O)c2cccc(c2)-c2ccnc(n2)Nc2cccc(c2)C1	–	–	> 10000 nM	–	–	> 10000 nM	> 10000 nM	–
CN1C/C=C/CCOc2cccc(c2)-c2ccnc(n2)Nc2cc(cc(NC(=O)C(F)(F)F)c2)C1	–	–	50 nM	–	–	19 nM	8 nM	–
CCN(CC)CCOc1ccc2cc1CN(C)C/C=C/CCOc1cccc(c1)-c1ccnc(n1)N2	–	–	48 nM	150 µg/mL (≈ 308 µM)	–	30 nM	300 nM	5%
CN1C/C=C/CCOc2cccc(c2)-c2ccnc(n2)Nc2cc(cc(NC(=O)N3CCOCC3)c2)C1	–	–	44 nM	–	–	37 nM	87 nM	–
COCCN1C/C=C/CCOc2cccc(c2)-c2ccnc(n2)Nc2cccc(c2)C1	–	–	1600 nM	–	–	490 nM	410 nM	–

Structure (SMILES)	half-life at 5 µM [1]	IC50 (HCT-116)	IC50 [2]	solubility at 250 µM [3]	IC50 (HL-60)	IC50 [4]	IC50 [5]	bioavailability [6]
C1=C/CNc2cccc(c2)Nc2nccc(n2)-c2cccc(c2)OCC/1	–	–	3300 nM	–	–	2900 nM	150 nM	–
CCS(=O)(=O)c1ccc2cc1CN(C)C/C=C/CCOc1cccc(c1)-c1ccnc(n1)N2	–	–	100 nM	–	–	440 nM	22 nM	–
CN1C/C=C/CCOc2cccc(c2)-c2ccnc(n2)Nc2ccc(Cl)c(c2)C1	–	–	82 nM	–	–	77 nM	24 nM	–
C1=C/CN(C2CC2)Cc2cccc(c2)Nc2nccc(n2)-c2cccc(c2)OCC/1	–	–	90 nM	–	–	42 nM	–	–
C1=C/CN(Cc2ccccn2)Cc2cccc(c2)Nc2nccc(n2)-c2cccc(c2)OCC/1	–	–	1350 nM	–	–	1450 nM	480 nM	–
FC(F)(F)CN1C/C=C/CCOc2cccc(c2)-c2ccnc(n2)Nc2ccc(OCCN3CCCC3)c(c2)C1	–	–	220 nM	–	–	110 nM	> 10000 nM	–
CN1C/C=C/COCc2cccc(c2)-c2ccnc(n2)Nc2cccc(c2)C1	–	–	1700 nM	–	–	210 nM	660 nM	–
CN1C/C=C/CC(=O)Nc2cccc(c2)-c2ccnc(n2)Nc2cccc(c2)C1	–	–	> 10000 nM	–	–	2750 nM	4600 nM	–
CN1C/C=C/CCOc2cccc(c2)-c2ccnc(n2)Nc2ccc(OCCN3CCCCC3)c(c2)C1	–	–	62 nM	146 µg/mL (≈ 292 µM)	–	45 nM	260 nM	–
CN1C/C=C/CCOc2cccc(c2)-c2ccnc(n2)Nc2ccc(OCC(=O)N3CCCC3)c(c2)C1	–	–	140 nM	–	–	150 nM	390 nM	–
CN1C/C=C/COCc2cccc(c2)Nc2nccc(n2)-c2cccc(c2)C1	–	–	230 nM	–	–	310 nM	99 nM	–
CC(C)(C)CN1C/C=C/CCOc2cccc(c2)-c2ccnc(n2)Nc2cccc(c2)C1	–	–	> 10000 nM	–	–	> 10000 nM	> 10000 nM	–
OCCN1C/C=C/CCOc2cccc(c2)-c2ccnc(n2)Nc2cccc(c2)C1	–	–	–	–	–	350 nM	100 nM	–
CCS(=O)(=O)CCOc1ccc2cc1CN(C)C/C=C/CCOc1cccc(c1)-c1ccnc(n1)N2	–	–	110 nM	–	–	93 nM	170 nM	–
O=C(N1C/C=C/CCOc2cccc(c2)-c2ccnc(n2)Nc2cccc(c2)C1)C(F)(F)F	–	–	> 10000 nM	–	–	> 10000 nM	> 10000 nM	–
CN1C/C=C/CCOc2cc(F)cc(c2)-c2ccnc(n2)Nc2cccc(c2)C1	–	–	160 nM	–	–	22 nM	9 nM	–
COc1ccc2cc1CN(C)C/C=C/CCOc1cccc(c1)-c1ccnc(n1)N2	–	–	280 nM	–	–	66 nM	77 nM	–
O=C1CC/C=C\COc2cccc(c2)-c2ccnc(n2)Nc2cccc(c2)N1	–	–	1750 nM	–	–	1020 nM	2600 nM	–
Cc1cc2nc(n1)Nc1cccc(c1)CN(C)C/C=C/CCOc1cccc-2c1	–	–	> 10000 nM	–	–	1700 nM	4700 nM	–
